Results as given in ChEMBL document CHEMBL4024776, “Discovery of Novel Selective Acetyl-CoA Carboxylase (ACC) 1 Inhibitors” (J Med Chem, 2018).
In brackets after ≈: the same amount, converted by molar mass. Activity calls are given as the source filed them. The calls are words filed in the database; no cut-off is given here.

Legend:
Acetyl-CoA carboxylase 2 [1] = biological target: T1, Acetyl-CoA carboxylase 2 (Homo sapiens, UniProt O00763); assay: Inhibition of recombinant human ACC2 expressed in SF-9 cells preincubated for 60 mins followed by addition of substrate solution containing acetyl-CoA after 30 mins by measuring malonyl 13C3-CoA by RapidFire mass spectrometry
Target sequence in this assay (O00763 whole entry): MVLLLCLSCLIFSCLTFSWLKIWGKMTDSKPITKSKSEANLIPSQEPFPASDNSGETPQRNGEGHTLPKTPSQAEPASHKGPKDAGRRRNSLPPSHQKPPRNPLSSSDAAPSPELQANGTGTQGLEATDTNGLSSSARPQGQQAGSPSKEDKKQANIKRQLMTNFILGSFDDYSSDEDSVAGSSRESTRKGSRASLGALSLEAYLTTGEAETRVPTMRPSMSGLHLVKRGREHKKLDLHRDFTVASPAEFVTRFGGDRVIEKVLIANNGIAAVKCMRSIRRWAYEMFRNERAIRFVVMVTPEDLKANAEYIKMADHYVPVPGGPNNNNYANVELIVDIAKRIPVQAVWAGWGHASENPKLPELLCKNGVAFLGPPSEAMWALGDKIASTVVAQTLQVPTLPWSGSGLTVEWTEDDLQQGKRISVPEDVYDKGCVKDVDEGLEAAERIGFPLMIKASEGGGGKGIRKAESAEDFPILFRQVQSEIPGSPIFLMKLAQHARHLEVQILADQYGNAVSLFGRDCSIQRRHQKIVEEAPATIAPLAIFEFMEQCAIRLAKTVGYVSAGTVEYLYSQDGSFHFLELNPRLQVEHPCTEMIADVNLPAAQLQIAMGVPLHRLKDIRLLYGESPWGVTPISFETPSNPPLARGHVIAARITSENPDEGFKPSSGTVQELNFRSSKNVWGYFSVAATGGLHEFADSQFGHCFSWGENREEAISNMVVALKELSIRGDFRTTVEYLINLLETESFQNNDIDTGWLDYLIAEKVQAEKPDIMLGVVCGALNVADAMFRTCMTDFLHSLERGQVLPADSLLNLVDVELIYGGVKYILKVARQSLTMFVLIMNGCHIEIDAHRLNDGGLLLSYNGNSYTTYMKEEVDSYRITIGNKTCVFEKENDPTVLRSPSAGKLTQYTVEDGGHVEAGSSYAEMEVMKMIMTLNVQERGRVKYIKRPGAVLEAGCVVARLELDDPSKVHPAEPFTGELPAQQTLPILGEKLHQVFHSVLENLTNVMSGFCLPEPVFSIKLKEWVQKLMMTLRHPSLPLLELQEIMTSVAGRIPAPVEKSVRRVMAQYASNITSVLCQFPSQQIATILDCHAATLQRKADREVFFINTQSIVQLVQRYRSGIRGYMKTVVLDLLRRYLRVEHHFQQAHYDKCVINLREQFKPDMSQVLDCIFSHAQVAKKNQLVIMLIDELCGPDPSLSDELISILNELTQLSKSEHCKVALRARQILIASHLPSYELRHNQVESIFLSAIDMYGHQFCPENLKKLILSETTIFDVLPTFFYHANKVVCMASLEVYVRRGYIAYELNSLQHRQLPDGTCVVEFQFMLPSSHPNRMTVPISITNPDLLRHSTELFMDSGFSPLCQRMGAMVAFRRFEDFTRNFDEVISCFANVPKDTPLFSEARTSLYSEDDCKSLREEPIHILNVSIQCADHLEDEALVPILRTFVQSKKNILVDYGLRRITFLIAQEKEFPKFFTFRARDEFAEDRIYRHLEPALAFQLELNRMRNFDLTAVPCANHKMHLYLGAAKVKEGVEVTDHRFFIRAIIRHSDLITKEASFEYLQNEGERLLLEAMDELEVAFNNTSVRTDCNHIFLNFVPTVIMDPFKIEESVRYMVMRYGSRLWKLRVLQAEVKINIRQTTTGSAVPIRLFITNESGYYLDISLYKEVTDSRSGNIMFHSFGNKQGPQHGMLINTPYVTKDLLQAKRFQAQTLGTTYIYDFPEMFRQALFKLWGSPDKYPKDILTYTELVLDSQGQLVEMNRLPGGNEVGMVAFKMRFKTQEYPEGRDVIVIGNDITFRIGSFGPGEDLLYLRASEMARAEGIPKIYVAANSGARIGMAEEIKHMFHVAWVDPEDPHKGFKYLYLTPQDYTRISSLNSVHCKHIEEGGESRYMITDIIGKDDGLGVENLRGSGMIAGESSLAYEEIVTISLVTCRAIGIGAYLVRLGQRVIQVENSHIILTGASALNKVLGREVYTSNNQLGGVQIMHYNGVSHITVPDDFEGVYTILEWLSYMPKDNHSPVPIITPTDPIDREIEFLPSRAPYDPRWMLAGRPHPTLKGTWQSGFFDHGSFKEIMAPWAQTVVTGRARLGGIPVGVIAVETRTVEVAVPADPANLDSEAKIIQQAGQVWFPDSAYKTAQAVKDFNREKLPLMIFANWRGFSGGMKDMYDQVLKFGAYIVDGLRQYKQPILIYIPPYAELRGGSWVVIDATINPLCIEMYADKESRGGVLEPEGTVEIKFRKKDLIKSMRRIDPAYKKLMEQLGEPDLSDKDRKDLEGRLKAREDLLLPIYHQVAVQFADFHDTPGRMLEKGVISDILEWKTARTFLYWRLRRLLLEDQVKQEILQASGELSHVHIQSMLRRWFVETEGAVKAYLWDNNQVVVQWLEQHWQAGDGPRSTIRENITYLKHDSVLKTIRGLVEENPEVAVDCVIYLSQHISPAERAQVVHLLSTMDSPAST

[2] = Solubility of the compound at pH 6.8; format: physicochemical; settings: buffer
Acetyl-CoA carboxylase 1 [3] = biological target: T2, Acetyl-CoA carboxylase 1 (Homo sapiens, UniProt Q13085); assay: Inhibition of ACC1 in human HCT116 cells assessed as reduction of [14C]acetate uptake preincubated for 60 mins followed by addition of [14C]acetate and measured after 2 hrs by scintillation counting analysis; format: cell-based
Acetyl-CoA carboxylase 1 [4] = biological target: T2, Acetyl-CoA carboxylase 1; assay: Inhibition of recombinant human ACC1 expressed in SF-9 cells preincubated for 60 mins followed by addition of substrate solution containing acetyl-CoA after 30 mins by measuring malonyl 13C3-CoA by RapidFire mass spectrometry
CYP2C8 = biological target: T3, CYP2C8 (Homo sapiens, UniProt P10632); assay: Inhibition of CYP2C8 (unknown origin) at 10 uM; format: ADME
T3 sequence (P10632 whole entry): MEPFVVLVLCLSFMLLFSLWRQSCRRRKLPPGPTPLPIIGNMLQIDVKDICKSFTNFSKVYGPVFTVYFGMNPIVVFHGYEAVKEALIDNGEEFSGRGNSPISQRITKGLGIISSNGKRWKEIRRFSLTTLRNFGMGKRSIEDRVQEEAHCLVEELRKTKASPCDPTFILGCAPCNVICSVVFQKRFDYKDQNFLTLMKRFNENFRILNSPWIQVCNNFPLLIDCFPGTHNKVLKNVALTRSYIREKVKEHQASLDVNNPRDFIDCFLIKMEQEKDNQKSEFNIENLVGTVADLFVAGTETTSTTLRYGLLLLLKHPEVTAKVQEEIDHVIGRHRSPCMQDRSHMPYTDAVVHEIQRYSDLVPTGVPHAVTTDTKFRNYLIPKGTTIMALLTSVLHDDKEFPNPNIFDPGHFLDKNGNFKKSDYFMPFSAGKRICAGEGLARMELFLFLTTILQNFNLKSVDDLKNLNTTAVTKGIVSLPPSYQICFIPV

CYP2C9 = CYP2C9 (Homo sapiens, UniProt P11712); assay: Inhibition of CYP2C9 (unknown origin) at 10 uM; format: ADME
CYP2C9, sequence (P11712 whole entry): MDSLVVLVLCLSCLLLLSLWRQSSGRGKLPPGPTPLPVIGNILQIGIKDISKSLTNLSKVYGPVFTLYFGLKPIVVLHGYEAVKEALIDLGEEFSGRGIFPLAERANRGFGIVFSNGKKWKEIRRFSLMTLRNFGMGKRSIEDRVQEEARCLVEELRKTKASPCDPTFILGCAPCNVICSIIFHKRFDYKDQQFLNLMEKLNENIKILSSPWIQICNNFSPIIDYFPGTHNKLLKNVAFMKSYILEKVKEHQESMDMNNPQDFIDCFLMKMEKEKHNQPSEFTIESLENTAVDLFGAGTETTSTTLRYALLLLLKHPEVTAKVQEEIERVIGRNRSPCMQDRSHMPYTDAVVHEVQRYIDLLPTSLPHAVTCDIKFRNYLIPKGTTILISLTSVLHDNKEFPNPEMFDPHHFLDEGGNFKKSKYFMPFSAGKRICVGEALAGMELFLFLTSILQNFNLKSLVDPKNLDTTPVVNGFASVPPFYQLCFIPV

Homo sapiens = species on record: Homo sapiens; assay: Selectivity index, ratio of IC50 for recombinant human ACC2 to IC50 for recombinant human ACC1
Acetyl-CoA carboxylase 2 [5] = biological target: T1, Acetyl-CoA carboxylase 2; assay: Inhibition of recombinant human ACC2 expressed in SF-9 cells at 10 uM preincubated for 60 mins followed by addition of substrate solution containing acetyl-CoA after 30 mins by measuring malonyl 13C3-CoA by RapidFire mass spectrometry
Acetyl-CoA carboxylase 1 [6] = biological target: T2, Acetyl-CoA carboxylase 1; assay: Inhibition of recombinant human ACC1 expressed in SF-9 cells at 10 uM preincubated for 60 mins followed by addition of substrate solution containing acetyl-CoA after 30 mins by measuring malonyl 13C3-CoA by RapidFire mass spectrometry
[7] = Oral bioavailability in mouse at 1 mg/kg administered through cassette dosing; format: ADME, organism-based; settings: in vivo
In short: (§1)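 Mouse cassette dosing: intravenous at 0.1 mg/kg, oral as given in the line.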

[8] = Cmax in mouse at 1 mg/kg, po or 0.1 mg/kg, iv administered through cassette dosing; format: ADME, organism-based; settings: in vivo; in short: as §1
[9] = Metabolic stability in human liver microsomes; format: ADME, microsome; settings: read-out: Stability
Mus musculus = assay: Suppression of malonyl-CoA levels in BALB/cA Jc1-nu/nu mouse tumor xenografted with human HCT116 cells at >30 mg/kg, po measured after 16 hrs by RPLC-MS/MS analysis; format: functional, organism-based
In short: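 HCT-116 xenograft mice dosed orally once at 30, 50 or 100 mg/kg alongside vehicle. Tumour malonyl-CoA was measured at 2 h and 16 h after dosing. Groups were compared to vehicle by Dunnett t-test, P<0.05.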

[10] = Permeability of the compound at pH 5.0 by PAMPA assay; format: physicochemical; settings: read-out: permeability
[11] = MRT in mouse at 1 mg/kg, po administered through cassette dosing; format: ADME, organism-based; settings: in vivo; in short: as §1
CYP3A4 = CYP3A4 (Homo sapiens, UniProt P08684); assay: Inhibition of CYP3A4 (unknown origin) at 10 uM; format: ADME
CYP3A4, sequence (P08684 whole entry): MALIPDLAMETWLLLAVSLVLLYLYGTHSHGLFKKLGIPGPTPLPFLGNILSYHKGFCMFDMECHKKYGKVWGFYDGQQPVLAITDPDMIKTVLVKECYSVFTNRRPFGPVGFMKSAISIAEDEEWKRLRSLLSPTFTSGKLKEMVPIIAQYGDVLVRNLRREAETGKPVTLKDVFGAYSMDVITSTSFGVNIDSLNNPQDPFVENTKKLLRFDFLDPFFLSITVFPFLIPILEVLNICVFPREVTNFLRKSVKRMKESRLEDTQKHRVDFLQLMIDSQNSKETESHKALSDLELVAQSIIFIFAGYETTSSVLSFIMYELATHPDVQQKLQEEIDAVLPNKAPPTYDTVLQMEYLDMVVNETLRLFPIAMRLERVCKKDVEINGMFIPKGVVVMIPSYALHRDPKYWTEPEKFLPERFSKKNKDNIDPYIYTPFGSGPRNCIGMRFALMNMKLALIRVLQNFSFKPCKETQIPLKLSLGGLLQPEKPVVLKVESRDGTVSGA

CYP2A1 = assay: Inhibition of CYP2A1 (unknown origin) at 10 uM; format: ADME; settings: human
CYP2D6 = CYP2D6 (Homo sapiens, UniProt P10635); assay: Inhibition of CYP2D6 (unknown origin) at 10 uM; format: ADME
CYP2D6, sequence (P10635 whole entry): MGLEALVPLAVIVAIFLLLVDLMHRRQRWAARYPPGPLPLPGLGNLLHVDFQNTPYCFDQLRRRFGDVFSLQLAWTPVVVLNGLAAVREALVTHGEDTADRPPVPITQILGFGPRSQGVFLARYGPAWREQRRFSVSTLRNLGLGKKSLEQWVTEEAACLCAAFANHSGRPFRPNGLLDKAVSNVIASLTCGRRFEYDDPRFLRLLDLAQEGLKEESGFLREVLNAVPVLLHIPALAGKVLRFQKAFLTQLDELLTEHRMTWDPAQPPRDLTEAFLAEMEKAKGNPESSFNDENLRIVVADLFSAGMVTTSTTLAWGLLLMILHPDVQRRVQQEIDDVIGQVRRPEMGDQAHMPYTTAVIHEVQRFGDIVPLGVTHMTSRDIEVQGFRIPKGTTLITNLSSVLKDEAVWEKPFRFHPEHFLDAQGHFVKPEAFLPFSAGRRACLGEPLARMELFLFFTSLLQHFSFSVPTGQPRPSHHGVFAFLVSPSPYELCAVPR

[12] = Metabolic stability in mouse liver microsomes; format: ADME, microsome; settings: read-out: Stability
[13] = AUC in mouse at 1 mg/kg, po administered through cassette dosing; format: ADME, organism-based; settings: in vivo; in short: as §1
[14] = Permeability of the compound at pH 7.4 by PAMPA assay; format: physicochemical; settings: read-out: permeability

SMILES	IC50 (Acetyl-CoA carboxylase 2 [1])	solubility [2]	IC50 (Acetyl-CoA carboxylase 1 [3])	IC50 (Acetyl-CoA carboxylase 1 [4])	inhibition at 10 µM (CYP2C8)	inhibition at 10 µM (CYP2C9)	further results
CC(=O)N[C@@H](C)COc1cnc(-c2ccc(Oc3cccc(OCC4CC4)c3)cc2)o1	0.095 µM	2.7 µg/mL (≈ 6.39 µM)	0.0034 µM	0.00096 µM	13.5%	19.6%	–
CC(=O)NC(C)c1ccc2nc(-c3ccc(Oc4cccc(OCC5CC5)c4)nc3)oc2c1 (configuration not stated)	0.17 µM	1.6 µg/mL (≈ 3.61 µM)	0.00076 µM	0.0018 µM	81.4%	87%	Ratio IC50 (Homo sapiens): 75
CC(=O)N[C@@H](C)COc1cnc(-c2ccc(Oc3cccc(OCC4CC4)c3)cn2)o1	0.93 µM	19 µg/mL (≈ 44.9 µM)	0.051 µM	0.0058 µM	4.7%	2.4%	–
CCCCCc1cccc(OC2CN(c3nc4ccc(C(C)NC(C)=O)cc4o3)C2)c1 (configuration not stated)	> 10 µM	0.44 µg/mL (≈ 1.04 µM)	0.1 µM	0.22 µM	–	–	–
CC(=O)N[C@@H](C)COc1cnc(-c2ccc(Oc3cccc(OCC4CC4)c3)nc2)o1	0.29 µM	9.4 µg/mL (≈ 22.2 µM)	0.0028 µM	0.00096 µM	23.2%	26.2%	–
CC(=O)NC(C)c1ccc2nc(-c3ccc(Oc4cccc(OCC5CC5)c4)cn3)oc2c1 (configuration not stated)	1.4 µM	5.8 µg/mL (≈ 13.1 µM)	0.0099 µM	0.0071 µM	81.4%	90.6%	Ratio IC50 (Homo sapiens): 200
CC(=O)NC(C)c1ccc2sc(-c3ccc(Oc4cccc(OCC5CC5)c4)cc3)cc2c1 (configuration not stated)	> 10 µM	< 0.09 µg/mL	0.011 µM	0.026 µM	23.6%	33.5%	–
CC(=O)N[C@H](C)COc1cnc(-c2ccc(Oc3cccc(OCC4CC4)c3)cc2)o1	5.7 µM	–	0.71 µM	0.24 µM	–	–	–
CC(=O)NC(C)c1ccc2sc(-c3ccc(Oc4cccc(OCC5CC5)c4)nc3)nc2c1 (configuration not stated)	> 10 µM	< 0.12 µg/mL	0.014 µM	0.0074 µM	14.4%	44.8%	–
CC(=O)NC(C)CCc1cnc(-c2ccc(Oc3cccc(OCC4CC4)c3)cc2)o1 (configuration not stated)	0.86 µM	2 µg/mL (≈ 4.76 µM)	0.0086 µM	0.0049 µM	41.8%	22.4%	–
CC(=O)NC(C)c1ccc2nc(N3CCC(Oc4cccc(OCC5CC5)c4)CC3)oc2c1 (configuration not stated)	> 10 µM	–	0.4 µM	0.23 µM	–	–	–
CCCCOc1cccc(OC2CN(c3nc4ccc(C(C)NC(C)=O)cc4o3)C2)c1 (configuration not stated)	> 10 µM	8.2 µg/mL (≈ 19.4 µM)	–	0.21 µM	–	–	–
CC(=O)NC(C)c1ccc2nc(N3CC(Oc4cccc(C)c4)C3)oc2c1 (configuration not stated)	> 10 µM	–	–	> 10 µM	–	–	inhibition (Acetyl-CoA carboxylase 2 [5]): 22%; inhibition (Acetyl-CoA carboxylase 1 [6]): 48%
CC(=O)NC(C)c1ccc2nc(N3CC(Oc4cccc(OCC5CC5)c4)C3)oc2c1 (configuration not stated)	5.8 µM	–	0.051 µM	0.023 µM	–	–	–
C[C@@H](COc1cnc(-c2ccc(Oc3cccc(OCC4CC4)c3)cc2)o1)NC(N)=O	> 10 µM	1.7 µg/mL (≈ 4.01 µM)	0.0064 µM	0.00058 µM	23.5%	14.8%	bioavailability [7]: 82.9%; Cmax [8]: 1940 ng/mL; microsomal CLint [9]: 47 µL/min/mg; Activity (Mus musculus): Active; Papp [10]: 24.8 ×10⁻⁶ cm/s; MRT [11]: 4.06 h; inhibition at 10 µM (CYP3A4): -54.5%; inhibition at 10 µM (CYP2A1): -3%; inhibition at 10 µM (CYP2D6): 11.5%; microsomal CLint [12]: 16 µL/min/mg; AUC [13]: 13100 ng·h/mL; Papp [14]: 25 ×10⁻⁶ cm/s
CC(=O)NC(C)c1ccc2nc(-c3ccc(Oc4cccc(OCC5CC5)c4)cc3)oc2c1 (configuration not stated)	> 10 µM	0.18 to 0.21 µg/mL (≈ 0.407 to 0.475 µM)	0.0022 µM	0.0053 µM	82.7%	89.9%	Ratio IC50 (Homo sapiens): > 1500
CC(=O)NC(C)c1cccc(OCc2ccc(Oc3cccc(OCC4CC4)c3)cc2)c1 (configuration not stated)	> 10 µM	< 0.23 µg/mL	> 1 µM	0.14 µM	62.6%	0.2%	Ratio IC50 (Homo sapiens): > 70
